ChEMBL document CHEMBL1255289, “In vitro antifungal activities of isavuconazole (BAL4815), voriconazole, and fluconazole against 1,007 isolates of zygomycete, Candida, Aspergillus, Fusarium, and Scedosporium species” (2008)
Converted amounts (≈) assume the structure as drawn.

Columns and labels:
Type in all cases: functional
[1] = tested on: Lomentospora prolificans; experiment: Antifungal activity against Scedosporium prolificans isolates by Etest
Method in brief: (§1)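 Etest on RPMI agar with 2% glucose, swab-inoculated with the microdilution spore or yeast suspension taken before its 50-fold dilution. Plates were incubated at 35°C and read at 48 h. The MIC was the ellipse–scale intercept, raised to the next twofold dilution step.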

[2] = tested on: Candida; experiment: Antifungal activity against Candida sp. isolates after 48 hrs by CLSI M27-A2 procedure based assay
Method in brief: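 Candida isolates were stored at –70°C as yeast suspensions and subcultured on potato dextrose or Sabouraud agar before use. Broth microdilution used DMSO drug stocks, with final well concentrations of 0.015–16 or 0.125–128 µg/ml depending on the azole. Plates were incubated at 35°C and read macroscopically at 48 h. MIC-2 was the lowest concentration giving a prominent turbidity decrease (~50% growth inhibition).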

[3] = tested on: Fusarium; experiment: Antifungal activity against Fusarium sp. isolates assessed as lowest compound concentration that produced complete inhibition of microbial growth after 24 hrs by CLSI M38-A procedure based assay
[4] = tested on: Aspergillus sp.; experiment: Antifungal activity against Aspergillus sp. isolates by Etest; method in brief: as §1
[5] = tested on: Scedosporium apiospermum; experiment: Antifungal activity against Scedosporium apiospermum isolates assessed as lowest compound concentration that produced slight growth or approximately 25% of that of growth control after 24 hrs by CLSI M38-A procedure based assay
[6] = tested on: Absidia; experiment: Antifungal activity against Absidia isolates assessed as lowest compound concentration that produced complete inhibition of microbial growth after 24 hrs by CLSI M38-A procedure based assay
Method in brief: (§2)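 Zygomycete isolates subcultured on potato dextrose or Sabouraud agar, then tested by CLSI M38-A broth microdilution. Drugs were serially diluted in plates at final 0.015–16 µg/ml and incubated at 35°C. Plates were read by eye at 24 h. MIC-0 was the lowest concentration giving complete growth inhibition.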

[7] = tested on: Candida albicans; experiment: Antifungal activity against Candida albicans isolates after 48 hrs by CLSI M27-A2 procedure based assay
Method in brief: (§3)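 Candida isolates tested by CLSI M27-A2 broth microdilution at final 0.015–16 µg/ml, or 0.125–128 µg/ml for the comparator azole. Incubation was at 35°C with a visual read at 48 h. MIC-2 was the lowest concentration giving a prominent turbidity drop, about 50% growth inhibition.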

[8] = tested on: Candida parapsilosis; experiment: Antifungal activity against Candida parapsilosis isolates by Etest; conditions: Lodderomyces parapsilosis; method in brief: as §1
[9] = tested on: Aspergillus terreus; experiment: Antifungal activity against Aspergillus terreus isolates after 48 hrs by CLSI M38-A procedure based assay
Method in brief: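 Aspergillus isolates tested by CLSI M38-A broth microdilution at final 0.015–16 µg/ml and 35°C. Plates were read macroscopically at 48 h. The MIC was the lowest concentration producing complete inhibition of growth (MIC-0).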

[10] = tested on: Absidia; experiment: Antifungal activity against Absidia isolates by Etest
Method in brief: (§4)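 Etest. The spore inoculum used for microdilution, taken before the 50-fold dilution, was swabbed onto RPMI agar with 2% glucose, strips applied, and plates held at 35°C and read at 24 h. The MIC was where the inhibition ellipse met the strip scale, rounded up to the next twofold dilution.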

[11] = tested on: Candida albicans; experiment: Antifungal activity against Candida albicans isolates by Etest; method in brief: as §1
[12] = tested on: Mucor; experiment: Antifungal activity against Mucor isolates assessed as lowest compound concentration that produced slight growth or approximately 25% of that of growth control after 24 hrs by CLSI M38-A procedure based assay
Method in brief: (§5)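 Clinical isolates were kept at –70°C as spore suspensions in sterile water and subcultured on potato dextrose or Sabouraud agar before testing. Broth microdilution used DMSO stocks in trays stored at –70°C, with final drug 0.015–16 µg/ml.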

[13] = tested on: Absidia; experiment: Antifungal activity against Absidia isolates assessed as lowest compound concentration that produced slight growth or approximately 25% of that of growth control after 24 hrs by CLSI M38-A procedure based assay; method in brief: as §5
[14] = tested on: Candida tropicalis; experiment: Antifungal activity against Candida tropicalis isolates by Etest; method in brief: as §1
[15] = tested on: Candida tropicalis; experiment: Antifungal activity against Candida tropicalis isolates after 48 hrs by CLSI M27-A2 procedure based assay; method in brief: as §3
[16] = tested on: Scedosporium apiospermum; experiment: Antifungal activity against Scedosporium apiospermum isolates by Etest; method in brief: as §1
[17] = tested on: Cunninghamella; experiment: Antifungal activity against Cunninghamella isolates assessed as lowest compound concentration that produced slight growth or approximately 25% of that of growth control after 24 hrs by CLSI M38-A procedure based assay; method in brief: as §5
[18] = tested on: Lomentospora prolificans; experiment: Antifungal activity against Scedosporium prolificans isolates assessed as lowest compound concentration that produced complete inhibition of microbial growth after 24 hrs by CLSI M38-A procedure based assay
[19] = tested on: Syncephalastrum; experiment: Antifungal activity against Syncephalastrum isolates assessed as lowest compound concentration that produced complete inhibition of microbial growth after 24 hrs by CLSI M38-A procedure based assay; method in brief: as §2
[20] = tested on: Aspergillus fumigatus; experiment: Antifungal activity against Aspergillus fumigatus isolates by Etest; method in brief: as §1
[21] = tested on: Mucor; experiment: Antifungal activity against Mucor isolates by Etest; method in brief: as §4
[22] = tested on: Mucor; experiment: Antifungal activity against Mucor isolates assessed as lowest compound concentration that produced complete inhibition of microbial growth after 24 hrs by CLSI M38-A procedure based assay; method in brief: as §2
[23] = tested on: Rhizopus; experiment: Antifungal activity against Rhizopus isolates assessed as lowest compound concentration that produced complete inhibition of microbial growth after 24 hrs by CLSI M38-A procedure based assay; method in brief: as §2

**Q.** What does the source list for `C[C@@H](c1nc(-c2ccc(C#N)cc2)cs1)[C@](O)(Cn1cncn1)c1cc(F)ccc1F` [ISAVUCONAZOLE]?
**A.** MIC50 [1]: > 32 µg/mL; MIC90 [1]: > 32 µg/mL; MFC [2]: 0.003 µg/mL (≈ 0.00686 µM); MIC [2]: > 0.015 µg/mL; MFC50 [3]: >16 µg/mL; MFC ([3]; Fusarium, 24 h): 4 µg/mL (≈ 9.14 µM); MIC50 ([3]; Fusarium, 24 h): 16 µg/mL (≈ 36.6 µM); MIC90 ([3]; Fusarium, 24 h): > 16 µg/mL; MIC [4]: 0.02 µg/mL (≈ 0.0457 µM); MIC50 [5]: 1 µg/mL (≈ 2.29 µM); MIC90 [5]: 2 µg/mL (≈ 4.57 µM); MFC [6]: 4 µg/mL (≈ 9.14 µM); MIC [6]: 1 µg/mL (≈ 2.29 µM); MFC50 [7]: >16 µg/mL; MFC90 [7]: >16 µg/mL; MFC ([7]; Candida albicans, 48 h): 0.03 µg/mL (≈ 0.0686 µM); MIC50 ([7]; Candida albicans, 48 h): 0.03 µg/mL (≈ 0.0686 µM); MIC90 ([7]; Candida albicans, 48 h): < 0.015 µg/mL; MIC50 [8]: 0.004 µg/mL (≈ 0.00914 µM); MIC90 [8]: 0.023 µg/mL (≈ 0.0526 µM); MFC50 [9]: 1 µg/mL (≈ 2.29 µM); MFC90 [9]: 1 µg/mL (≈ 2.29 µM); MFC ([9]; Aspergillus terreus, 48 h): 0.25 µg/mL (≈ 0.571 µM); MIC50 ([9]; Aspergillus terreus, 48 h): 1 µg/mL (≈ 2.29 µM); MIC90 ([9]; Aspergillus terreus, 48 h): 1 µg/mL (≈ 2.29 µM); MIC [10]: 0.25 µg/mL (≈ 0.571 µM); MIC50 [11]: 0.004 µg/mL (≈ 0.00914 µM); MIC90 [11]: 0.015 µg/mL (≈ 0.0343 µM); MIC50 [12]: 1 µg/mL (≈ 2.29 µM); MIC90 [12]: 8 µg/mL (≈ 18.3 µM); MIC [13]: 0.5 µg/mL (≈ 1.14 µM); MIC [14]: 0.003 µg/mL (≈ 0.00686 µM); MIC50 [14]: 0.015 µg/mL (≈ 0.0343 µM); MIC90 [14]: 0.125 µg/mL (≈ 0.286 µM); MFC50 [15]: >16 µg/mL; MFC90 [15]: >16 µg/mL; MFC ([15]; Candida tropicalis, 48 h): 2 µg/mL (≈ 4.57 µM); MIC ([15]; Candida tropicalis, 48 h): < 0.015 µg/mL; MIC50 ([15]; Candida tropicalis, 48 h): < 0.015 µg/mL; MIC90 ([15]; Candida tropicalis, 48 h): 0.06 µg/mL (≈ 0.137 µM); MIC [16]: > 32 µg/mL; MIC [17]: 0.5 µg/mL (≈ 1.14 µM); MFC50 [18]: >16 µg/mL; MFC90 [18]: >16 µg/mL; MFC ([18]; Lomentospora prolificans, 24 h): > 16 µg/mL; MIC ([18]; Lomentospora prolificans, 24 h): > 16 µg/mL; MFC [19]: 1 µg/mL (≈ 2.29 µM); MIC [19]: 0.25 µg/mL (≈ 0.571 µM); MIC [20]: 0.047 µg/mL (≈ 0.107 µM); MIC50 [20]: 0.25 µg/mL (≈ 0.571 µM); MIC90 [20]: 0.5 µg/mL (≈ 1.14 µM); MIC [21]: 0.19 µg/mL (≈ 0.434 µM); MIC50 [21]: 2 µg/mL (≈ 4.57 µM); MIC90 [21]: > 32 µg/mL; MFC50 [22]: 8 µg/mL (≈ 18.3 µM); MFC90 [22]: >16 µg/mL; MFC ([22]; Mucor, 24 h): 2 µg/mL (≈ 4.57 µM); MIC50 ([22]; Mucor, 24 h): 2 µg/mL (≈ 4.57 µM); MIC90 ([22]; Mucor, 24 h): 16 µg/mL (≈ 36.6 µM); MFC50 [23]: 4 µg/mL (≈ 9.14 µM); MFC90 [23]: >16 µg/mL; MFC ([23]; Rhizopus, 24 h): 1 µg/mL (≈ 2.29 µM); MIC ([23]; Rhizopus, 24 h): 1 µg/mL (≈ 2.29 µM); MIC50 ([23]; Rhizopus, 24 h): 1 µg/mL (≈ 2.29 µM); MIC90 ([23]; Rhizopus, 24 h): 16 µg/mL (≈ 36.6 µM)
